NOD2 RIPK2 PPI: NOD2-RIPK2 protein interaction inhibition. CHO BLA complementation NOD2-RIPK2, CCF4 ratio. inhibition, % at 4.98 µM. hit rate 0.38% among 360,000. AID 624267; in the data active means inhibition above about 21%
Target sequence (O43353 whole entry, looked up): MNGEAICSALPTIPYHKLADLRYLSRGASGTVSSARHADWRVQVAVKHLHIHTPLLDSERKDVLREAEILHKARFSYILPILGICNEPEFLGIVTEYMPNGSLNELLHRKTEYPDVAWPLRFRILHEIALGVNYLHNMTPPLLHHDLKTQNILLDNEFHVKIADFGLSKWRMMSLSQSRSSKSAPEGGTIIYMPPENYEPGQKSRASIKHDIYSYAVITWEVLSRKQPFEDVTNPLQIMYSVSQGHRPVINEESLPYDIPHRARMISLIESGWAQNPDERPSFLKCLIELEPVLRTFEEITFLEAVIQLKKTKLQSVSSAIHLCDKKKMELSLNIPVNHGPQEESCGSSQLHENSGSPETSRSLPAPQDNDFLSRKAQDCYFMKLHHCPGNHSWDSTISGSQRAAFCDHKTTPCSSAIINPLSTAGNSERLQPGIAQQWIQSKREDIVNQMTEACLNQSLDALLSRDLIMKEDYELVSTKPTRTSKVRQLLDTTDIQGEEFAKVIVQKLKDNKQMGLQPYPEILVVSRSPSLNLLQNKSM
MC4R antagonist: blocks human MC4R cAMP signaling | P32245 | MC4R-expressing cells, MTII-stimulated cAMP, LANCE TR-FRET | inhibition, % at 6.5 µM | hit rate 0.48% among 360,000 | AID 540295;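 active means inhibition above its plate's cutoff, the mean of tested wells on that plate plus 3 SD, cut at about 29% in these data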
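Material: human MC4R-expressing U2OS cells. Probe or stimulus: Melanotan II challenge. Dosing: 6.5 µM single dose. Times: 30-min compound, 1-h challenge, 1-h detection, room temperature. Technique: TR-FRET with Eu-cAMP and labeled anti-cAMP, 671 nm. Replication: singlicate.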
NTR1 agonist: agonists of human neurotensin receptor NTR1 | hit rate 0.17% among 330,000 | AID 493036 | NTR1-U2OS beta-arrestin-GFP spot imaging, agonist mode | P30989 | activation, % at 20 µM;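 active means activation at or above 40% of the spot to cytoplasm intensity ratio, with at least 20 cells analyzed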
MC4R ag barr: activates human MC4R beta-arrestin recruitment; P32245; U2OS MC4R beta-arrestin complementation, luminescence; percent of melanotan II response, DMSO zero; activation, % at 8.9 µM; hit rate 0.98% among 360,000;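 active means activation above a per-plate cutoff, the mean activation of sample wells on that plate plus 3 SD, cut at about 8% in these data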
TLR9-MyD88 inh: blocks human TLR9 binding to MyD88. hit rate 0.21% among 340,000. AID 504734. CHO BLA complementation TLR9-MyD88, CCF4 FRET ratio. Q9NR96+Q99836. inhibition, % at 4.98 µM;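 active means inhibition above the mean over all tested compounds plus 3 SD, cut at about 21% in these data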
TLR4-MyD88 BLA: inhibitors of human TLR4-MyD88 binding | inhibition, % at 8.4 µM | HeLa CL3-4 TLR4/MyD88 BLA complementation, FRET ratio | O00206+Q99836 | AID 861 | hit rate 0.18% among 200,000; in the data active means inhibition above about 25%
U2OS cAMP counter: U2OS forskolin cAMP inhibition counter-screen. parental U2OS, LANCE TR-FRET. hit rate 26% among 1,600. inhibition, % at 6.5 µM. shares compounds with MC4R antagonist;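 active means mean inhibition over triplicates above the low-control well mean plus 3 SD, set per campaign, cut at about 13% in these data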;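 further: signal is single emission at 671 nm which falls as cellular cAMP rises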
MC4R cAMP antag: human MC4R cAMP antagonism confirmation | shares compounds with MC4R antagonist | MC4R-expressing cells, MTII-stimulated cAMP, TR-FRET | inhibition, % at 6.5 µM | hit rate 27% among 1,600 | AID 602195; in the data active means inhibition above about 29%
A number is an active result. Hits are enriched below; roughly 1.9% of the tested compounds scored in any of these assays.

`Clc1cc(-c2ccccc2)nc(-c2ccccc2)n1` gave NOD2 RIPK2 PPI inactive, MC4R antagonist 30, NTR1 agonist inactive, MC4R ag barr inactive, TLR9-MyD88 inh inactive, U2OS cAMP counter 17 and MC4R cAMP antag 29.
For CN(c1ccc(OCC(=O)OCC(=O)Nc2ccccc2)cc1)S(=O)(=O)c1cccs1 the results were NOD2 RIPK2 PPI inactive, MC4R antagonist 31, NTR1 agonist inactive, MC4R ag barr inactive, TLR9-MyD88 inh inactive, TLR4-MyD88 BLA inactive, U2OS cAMP counter 14 and MC4R cAMP antag 37.
CCN(CC)C(=O)Oc1ccc2c(c1)O/C(=C\c1ccco1)C2=O was read as NOD2 RIPK2 PPI inactive, MC4R antagonist inactive, NTR1 agonist inactive, MC4R ag barr inactive and TLR9-MyD88 inh inactive.
`CCOC(=O)Nc1ccc2c(c1)Cc1cc([N+](=O)[O-])ccc1-2` gave NOD2 RIPK2 PPI inactive, MC4R antagonist inactive, MC4R ag barr inactive and TLR9-MyD88 inh inactive.
`COC(=O)[C@H](CC(C)C)NC(=O)N1CCC(C)CC1` gave NOD2 RIPK2 PPI inactive, MC4R antagonist 33.0, NTR1 agonist inactive, MC4R ag barr inactive, TLR9-MyD88 inh inactive, U2OS cAMP counter inactive and MC4R cAMP antag inactive.
`CNC[C@H](Cc1ccccc1)NC[C@@H](Cc1cccc2ccccc12)NCCc1ccc(C)cc1` gave NOD2 RIPK2 PPI inactive, MC4R antagonist 31.5, NTR1 agonist inactive, MC4R ag barr inactive, TLR9-MyD88 inh inactive, U2OS cAMP counter inactive and MC4R cAMP antag inactive.
`Cc1ccc(OCC(=O)NNC(=O)C2CCN(c3nc(C)cc(C)n3)CC2)cc1` gave NOD2 RIPK2 PPI inactive, MC4R antagonist 28.6, NTR1 agonist inactive, MC4R ag barr inactive, TLR9-MyD88 inh inactive, TLR4-MyD88 BLA inactive, U2OS cAMP counter inactive and MC4R cAMP antag inactive.
`O=c1[nH]c2ccccc2c2nc3ccccn3c12` gave NOD2 RIPK2 PPI inactive, MC4R antagonist inactive, NTR1 agonist inactive, MC4R ag barr inactive, TLR9-MyD88 inh inactive and TLR4-MyD88 BLA inactive.
`CCOC(=O)c1ccccc1NC(=O)COC(=O)c1ccc(OCC(=O)N2CCOCC2)c(OCC)c1` gave NOD2 RIPK2 PPI inactive, MC4R antagonist 30, MC4R ag barr 9.1, TLR9-MyD88 inh inactive, U2OS cAMP counter inactive and MC4R cAMP antag inactive.
For CCOC(=O)C(=Cc1ccc(-n2ccnc2)cc1)C(=O)OCC the results were NOD2 RIPK2 PPI inactive, MC4R antagonist 33.9, NTR1 agonist inactive, MC4R ag barr inactive, TLR9-MyD88 inh inactive, TLR4-MyD88 BLA inactive, U2OS cAMP counter inactive and MC4R cAMP antag inactive.
Screening C/C(=N\NC(=O)COc1ccc(C(C)(C)C)cc1)c1ccc(N2CCOCC2)cc1 returned NOD2 RIPK2 PPI inactive, MC4R antagonist inactive, NTR1 agonist inactive, MC4R ag barr inactive, TLR9-MyD88 inh inactive and TLR4-MyD88 BLA inactive.
For O=C(C(=S)N1CCOCC1)c1c[nH]c2ccccc12 the results were NOD2 RIPK2 PPI inactive, MC4R antagonist 30, NTR1 agonist inactive, MC4R ag barr inactive, TLR9-MyD88 inh inactive, TLR4-MyD88 BLA inactive, U2OS cAMP counter inactive and MC4R cAMP antag inactive.
For Nc1c(C(=O)NCCN2CCOCC2)c2nc3ccccc3nc2n1-c1cccc(F)c1 the results were NOD2 RIPK2 PPI inactive, MC4R antagonist inactive, NTR1 agonist inactive, MC4R ag barr inactive, TLR9-MyD88 inh inactive and TLR4-MyD88 BLA inactive.
For CN1CCC(Oc2ccccc2Sc2ccc(C(F)(F)F)cc2)CC1 the results were NOD2 RIPK2 PPI inactive, MC4R antagonist 32.8, NTR1 agonist inactive, MC4R ag barr inactive, TLR9-MyD88 inh inactive, TLR4-MyD88 BLA inactive, U2OS cAMP counter inactive and MC4R cAMP antag 31.5.
`O=C(c1ccc([N+](=O)[O-])cc1)N1CCc2ccccc2C1` gave NOD2 RIPK2 PPI inactive, MC4R antagonist 29, NTR1 agonist inactive, MC4R ag barr inactive, TLR9-MyD88 inh inactive, TLR4-MyD88 BLA inactive, U2OS cAMP counter inactive and MC4R cAMP antag inactive.
